Source: ChEMBL document CHEMBL1146194, “The Anti-Trypanosoma cruzi activity of posaconazole in a murine model of acute Chagas' disease is less dependent on gamma interferon than that of benznidazole” (2007)

Assays:
Format in all cases: functional
Mus musculus [1] = assay: Mortality rate in Trypanosoma cruzi Y infected wild type C57BL/6 mouse Chagas disease model at 100 mg/kg, po after 20 days
Outline: (§1)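 Male C57BL/6 mice aged 8–10 weeks (wild-type or cytokine KO) were infected i.p. with 5,000 Y-strain blood trypomastigotes. Treatment was oral, 100 mg/kg once daily in water with arabic gum, from 4 dpi for 20 consecutive days. Deaths were recorded up to 60 dpi, and mortality was given as deaths/total. Mean survival time assigned survivors a death time of exactly 60 days. Log rank and Peto-Peto-Wilcoxon tests were used.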

Mus musculus [2] = assay: Mortality rate in Trypanosoma cruzi Y infected IFN-gamma knock out C57BL/6 mouse Chagas disease model at 100 mg/kg, po after 20 days; outline: as §1
Mus musculus [3] = assay: Mortality rate in Trypanosoma cruzi Y infected IL12 knock out C57BL/6 mouse Chagas disease model at 100 mg/kg, po after 20 days; outline: as §1
Mus musculus [4] = assay: Effect on survival in Trypanosoma cruzi Y infected C57BL/6 mouse Chagas disease model assessed as mean survival time at 100 mg/kg, po after 20 days; outline: as §1
Mus musculus [5] = assay: Effect on survival in Trypanosoma cruzi Y infected IFN-gamma knock out C57BL/6 mouse Chagas disease model assessed as mean survival time at 100 mg/kg, po after 20 days; outline: as §1
Mus musculus [6] = assay: Effect on survival in Trypanosoma cruzi Y infected IL12 knock out C57BL/6 mouse Chagas disease model assessed as mean survival time at 100 mg/kg, po after 20 days; outline: as §1
Trypanosoma cruzi [7] = assay: Antimicrobial activity against Trypanosoma cruzi Y infected wild type C57BL/6 mouse Chagas disease model assessed as percent of cured mouse at 100 mg/kg, po after 20 days
Outline: (§2)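 Male mice, 8–10 weeks, infected i.p. with 5,000 blood trypomastigotes (Y strain, passaged in Swiss-Webster mice). From 4 dpi, dosed orally once daily for 20 consecutive days in water with arabic gum. Fresh tail blood examined to 60 dpi. Aparasitemic mice were then bled (0.5 ml), and blood was cultured in LIT medium at 28°C for 30–60 days. Cure means negative by both methods.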

Trypanosoma cruzi [8] = assay: Antimicrobial activity against Trypanosoma cruzi Y infected IFN-gamma knock out C57BL/6 mouse Chagas disease model assessed as percent of cured mouse at 100 mg/kg, po after 20 days; outline: as §2
Trypanosoma cruzi [9] = assay: Antimicrobial activity against Trypanosoma cruzi Y infected IL12 knock out C57BL/6 mouse Chagas disease model assessed as percent of cured mouse at 100 mg/kg, po after 20 days; outline: as §2
Mus musculus [10] = assay: Mortality rate in Trypanosoma cruzi Y infected wild type C57BL/6 mouse Chagas disease model at 20 mg/kg, po twice daily after 20 days
Outline: (§3)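 Male C57BL/6 mice aged 8–10 weeks (wild-type or cytokine KO) were infected i.p. with 5,000 Y-strain blood trypomastigotes. From 4 dpi they received 20 mg/kg/day orally, split into two daily doses, for 20 days, in 2% methylcellulose with 0.5% Tween 80. Deaths were tracked to 60 dpi, and mortality was given as deaths/total. Mean survival time counted survivors as dying at 60 days. Log rank and Peto-Peto-Wilcoxon tests were used.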

Mus musculus [11] = assay: Mortality rate in Trypanosoma cruzi Y infected IFN-gamma knock out C57BL/6 mouse Chagas disease model at 20 mg/kg, po twice daily after 20 days; outline: as §3
Mus musculus [12] = assay: Mortality rate in Trypanosoma cruzi Y infected IL12 knock out C57BL/6 mouse Chagas disease model at 20 mg/kg, po twice daily after 20 days; outline: as §3
Mus musculus [13] = assay: Effect on survival in Trypanosoma cruzi Y infected C57BL/6 mouse Chagas disease model assessed as mean survival time at 20 mg/kg, po twice daily after 20 days; outline: as §3
Mus musculus [14] = assay: Effect on survival in Trypanosoma cruzi Y infected IFN-gamma knock out C57BL/6 mouse Chagas disease model assessed as mean survival time at 20 mg/kg, po twice daily after 20 days; outline: as §3
Mus musculus [15] = assay: Effect on survival in Trypanosoma cruzi Y infected IL12 knock out C57BL/6 mouse Chagas disease model assessed as mean survival time at 20 mg/kg, po twice daily after 20 days; outline: as §3
Trypanosoma cruzi [16] = assay: Antimicrobial activity against Trypanosoma cruzi Y infected wild type C57BL/6 mouse Chagas disease model assessed as percent of cured mouse at 20 mg/kg, po twice daily after 20 days
Outline: (§4)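 Male C57BL/6 mice aged 8–10 weeks (wild-type, IL-12p40 KO or IFN-γ KO) were infected i.p. with 5,000 blood trypomastigotes of the Y strain. From 4 dpi they were dosed orally at 20 mg/kg/day, split into two daily doses, for 20 consecutive days, in 2% methylcellulose with 0.5% Tween 80. Mice negative on fresh blood at 60 dpi had 0.5 ml orbital blood cultured in LIT medium at 28°C for 30–60 days. Cure meant negative on both tests.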

Trypanosoma cruzi [17] = assay: Antimicrobial activity against Trypanosoma cruzi Y infected IFN-gamma knock out C57BL/6 mouse Chagas disease model assessed as percent of cured mouse at 20 mg/kg, po twice daily after 20 days; outline: as §4
Trypanosoma cruzi [18] = assay: Antimicrobial activity against Trypanosoma cruzi Y infected IL12 knock out C57BL/6 mouse Chagas disease model assessed as percent of cured mouse at 20 mg/kg, po twice daily after 20 days; outline: as §4

Compound | Activity (Mus musculus [1]) | Activity (Mus musculus [2]) | Activity (Mus musculus [3]) | MST (Mus musculus [4]) | MST (Mus musculus [5]) | MST (Mus musculus [6]) | Activity (Trypanosoma cruzi [7]) | Activity (Trypanosoma cruzi [8]) | Activity (Trypanosoma cruzi [9]) | Activity (Mus musculus [10]) | Activity (Mus musculus [11]) | Activity (Mus musculus [12]) | MST (Mus musculus [13]) | MST (Mus musculus [14]) | MST (Mus musculus [15]) | Activity (Trypanosoma cruzi [16]) | Activity (Trypanosoma cruzi [17]) | Activity (Trypanosoma cruzi [18])
O=C(Cn1ccnc1[N+](=O)[O-])NCc1ccccc1 [BENZNIDAZOLE] | 0% | 100% | 17% | >60 days | 42.1 days | 59.6 days | 86% | 0% | 39% | – | – | – | – | – | – | – | – | –
CC[C@@H]([C@H](C)O)n1ncn(-c2ccc(N3CCN(c4ccc(OC[C@@H]5CO[C@@](Cn6cncn6)(c6ccc(F)cc6F)C5)cc4)CC3)cc2)c1=O [POSACONAZOLE] | – | – | – | – | – | – | – | – | – | 0% | 30% | 23% | >60 days | 52.1 days | 59.2 days | 89% | 15% | 35%
